Screening results deposited in PubChem by Johns Hopkins Ion Channel Center.
RGS4 pot – potentiators or activators of RGS4. HEK293 M3R/inducible RGS4, carbachol calcium flux Fluo4; stronger effect = lower value. B-score at 10 µM. actives 0.92% (n = 310,000). AID 463111;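 active means B-score of the integrated calcium signal more than 4 SD below the library mean, with starting fluorescence not abnormally high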;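 further: negative B-score means reduced calcium response which marks RGS4 activation or potentiation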
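Material: M3R-expressing HEK293 line, RGS4 induced by doxycycline | Schedule: Overnight RGS4 induction, 30 min dye load 37 °C, 20 min compound RT | Measured by: Fluo4 fluorescence kinetic imaging of calcium | Read-out: Integrated calcium ratio converted to B score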
MrgX1 allo act – allosterically activates human MrgX1 receptor signaling. Q96LB2. MrgX1-HEK293, Fluo-4 calcium flux, FDSS; stronger effect = higher value. B-score at 10 µM. actives 0.63% (n = 310,000);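 active means plate-corrected calcium response at least 3 library SD above typical, normal starting fluorescence, not activating the receptor alone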;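 further: compound read alongside a low EC10 to EC30 dose of BAM8-22 agonist; peak minus trough fluorescence over baseline measured at the second addition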
Target sequence (Q96LB2 whole entry, looked up): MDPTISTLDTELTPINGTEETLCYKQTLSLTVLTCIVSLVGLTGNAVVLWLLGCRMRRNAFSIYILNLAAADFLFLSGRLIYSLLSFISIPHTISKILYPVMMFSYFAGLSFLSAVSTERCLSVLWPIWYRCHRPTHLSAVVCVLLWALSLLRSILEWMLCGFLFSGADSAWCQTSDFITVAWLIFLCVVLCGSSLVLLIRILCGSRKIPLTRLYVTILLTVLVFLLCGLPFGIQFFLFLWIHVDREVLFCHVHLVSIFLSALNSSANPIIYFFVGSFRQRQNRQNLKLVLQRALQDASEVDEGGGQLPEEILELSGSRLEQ
MrgX1 antagonist – blocks BAM8-22 activation of human MrgX1 receptor | Q96LB2 | MRGX1-HEK293 calcium flux, Fluo-4, BAM8-22 antagonism; stronger effect = lower value | B-score at 10 µM | actives 1.3% (n = 310,000) | AID 588676;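 active means calcium-response B-score plate-corrected more than 3 library SD below zero, starting fluorescence within 5 deviations, no agonist response on first addition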;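 further: peak minus trough fluorescence over baseline after final BAM8-22 challenge near maximal dose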
MrgX1 agonist – agonists of human MrgX1 receptor | AID 588627 | Q96LB2 | actives 0.44% (n = 310,000) | MrgX1-HEK293 cells, Fluo-4 calcium fluorescence, agonist mode; stronger effect = higher value | B-score at 10 µM;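 active means calcium response B-score plate-corrected fluorescence ratio at least 3 library SD, with starting fluorescence B-score inside 5 SD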
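System: HEK293 cells stably expressing human MrgX1 receptor; Dosing: test compound in the initial addition of three; Schedule: overnight plating, then 30 min 37 °C plus 30 min room-temperature dye loading; Detection: kinetic calcium dye fluorescence, Fluo-4 NW; Controls: per-plate positive and negative controls for Z′ factor.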
RGS4 block – inhibitors of human RGS4; P49798; HEK293 M3R/RGS4 inducible, Fluo-4 calcium flux; stronger effect = higher value; triggered by carbachol at its EC20; B-score at 10 µM; actives 0.45% (n = 310,000); AID 463165;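 active means B-score, a plate-corrected calcium signal, over three deviations above library mean, with baseline fluorescence within five deviations of library mean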;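 further: RGS4 expression induced by doxycycline in cells with stable M3 receptor; B-score is computed from the integrated fluorescence ratio over baseline after carbachol; higher B-score means a larger calcium signal and so more RGS4 inhibition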
Target sequence (P49798 whole entry, looked up): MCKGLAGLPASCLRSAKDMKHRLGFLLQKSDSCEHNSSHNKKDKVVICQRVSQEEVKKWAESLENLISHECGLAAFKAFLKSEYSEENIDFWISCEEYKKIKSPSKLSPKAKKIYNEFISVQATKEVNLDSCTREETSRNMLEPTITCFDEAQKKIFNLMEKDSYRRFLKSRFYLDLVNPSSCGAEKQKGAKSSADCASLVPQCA
MrgX1 antag conf – human MrgX1 receptor antagonism, re-confirmation screen; shares compounds with MrgX1 antagonist; AID 602420; actives 19% (n = 2,300); MrgX1-HEK293, BAM8-22 calcium flux, Fluo-4; stronger effect = lower value; remaining BAM8-22 calcium response % of control (stronger effect = lower value), % at 10 µM;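 active means remaining agonist calcium response no higher than 100% minus 3 SD of agonist-only control wells, with starting fluorescence near control levels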;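 further: agonist BAM8-22 given at a near maximal EC90 to ECmax level; peak minus minimum fluorescence divided by baseline after agonist addition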
HEK293 Ca flux – counter-screen for MrgX1 antagonists: effect in parental HEK293 cells. actives 2% (n = 4,000). shares compounds with MrgX1 antagonist. AID 624111. fluorescence ratio F(max-min)/F0 at 10 µM. Fluo-4 calcium fluorescence, FDSS;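 active means duplicate-averaged calcium fluorescence ratio at least three times the standard deviation of buffer wells, a nonspecific response in parental cells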
HEK293 Ca counter – activity in parental HEK293 cells without MrgX1; actives 0.4% (n = 4,000); AID 624114; parental HEK293 calcium flux, Fluo-4 fluorescence ratio; stronger effect = higher value; shares compounds with MrgX1 antagonist; fluorescence ratio F(max-min)/F0 at 10 µM;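 active means calcium fluorescence ratio, averaged over duplicates, at least 3 SD of the buffer-well ratio, meaning a nonspecific response in receptor-free cells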;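 further: untransfected parental HEK293 lacking MrgX1 used as counterscreen for MrgX1 allosteric activators; fluorescence change taken during the second addition on a kinetic imager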
HEK293 Ca cntr2 – activity in parental HEK293 cells lacking MrgX1 receptor | shares compounds with MrgX1 antagonist | Fluo-4 calcium fluorescence (FDSS); stronger effect = higher value | fluorescence ratio F(max-min)/F0 at 10 µM | actives 8.7% (n = 4,000) | AID 624115;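 active means calcium fluorescence ratio at least three times the spread of buffer wells, meaning a non-specific response in parental cells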
An asterisk follows results filed as active; i = inactive; nt = no result given; ! = a repeat was not active. Rows were chosen to be rich in hits. Some 3.5% of all compounds tested hit in one or more screens of this group.

SMILES	RGS4 pot	MrgX1 allo act	MrgX1 antagonist	MrgX1 agonist	RGS4 block	MrgX1 antag conf	HEK293 Ca flux	HEK293 Ca counter	HEK293 Ca cntr2
CC(C)CNC(=O)c1cccc(NC(=O)Cc2ccc(Cl)cc2)c1	i	i	-5.5*	i	i	i	i	i	i
C#CC[N+]1(CC#Cc2ccccc2)CCCCC1	i	i	i	i	i	nt	nt	nt	nt
CC(C)Oc1ccc2c(c1)OC(c1ccccc1)(C(F)(F)F)NC2=O (stereo not given)	i	i	-5.8*	i	i	i	i	i	i
COc1cccc(C(O)c2nc3ccccc3n2C(C)C)c1OC (stereo not given)	i	i	i	i	i	nt	nt	nt	nt
Cc1ccc(NS(=O)(=O)c2ccc(OCC(=O)NCc3ccncc3)cc2)cc1	i	i	i	i	i	nt	nt	nt	nt
COc1ccc(S(=O)(=O)n2nc(OC(=O)c3ccccc3)cc2N)cc1	i	i	i	i	i	nt	nt	nt	nt
CC1CCCCN1S(=O)(=O)c1cccc(S(=O)(=O)N2CCOCC2)c1 (stereo not given)	i	i	i	i	i	nt	nt	nt	nt
O=C(O)c1ccccc1C(=O)c1cccc2ccccc12	i	i	i	i	i	nt	nt	nt	nt
Cc1ccc(NC(=O)CC2=NC(=O)C(CC(=O)Nc3ccccc3F)S2)cc1 (stereo not given)	i	i	-4.9*	i	i	i	i	i	i
CC(=O)Oc1ccc2c(=O)c(Oc3ccccc3)coc2c1OC(C)=O	i	i	i	i	i	nt	nt	nt	nt
Cc1ccccc1OCC(O)Cn1c(=N)n(CCN2CCOCC2)c2ccccc21 (stereo not given)	i	i	-8.5*!	i	i	i	i	i	i
CCOc1ccc(-n2nc3c(SCCN4CCCC4)nnc(C)c3c2C)cc1	i	i	-4.7*	i	i	i	i	i	i
Cc1ccc(C(=O)C2=C(O)C(=O)N(Cc3cccnc3)C2c2ccc(Br)cc2)o1 (stereo not given)	i	i	-11*	i	i	i	i	i	i
CCc1ccccc1NC(=O)CSc1nc(-c2ccccc2)nn1C(=O)c1cccc([N+](=O)[O-])c1	i	i	i	i	i	nt	nt	nt	nt
Cc1cc(C(=O)NC(C)c2ccccc2)c2cc(F)ccc2n1 (stereo not given)	i	i	-5.4*	i	i	i	i	i	i
COCCN=C1Sc2nc3ccc(C)cc3cc2CN1Cc1ccco1	i	i	-5.4*	i	i	i	i	i	i
CCc1ccc(N2CC(C(=O)Nc3cc(C)ccc3F)CC2=O)cc1 (stereo not given)	i	i	-6.9*	i	i	i	i	i	i
Cc1ccc2c(c1)COc1c3ccc(C(=O)N[C@@H](CO)C(C)C)cc3nn1-2	i	i	-5.7*	i	i	i	i	i	i
O=C(NC(=S)N1CCN(c2ccccn2)CC1)c1ccco1	i	i	i	i	i	nt	nt	nt	nt
CCn1cc(/C=N\NC(=O)Cc2ccc(Cl)cc2)cn1	i	i	i	i	i	nt	nt	nt	nt
COc1ccc(Nc2cc3n(c(=O)n2)CCc2cc(OC)c(OC)cc2-3)c(C)c1	i	i	-6.3*	i	i	i	i	i	i
Cc1cc(NCCCN2CCOCC2)n2c(nc3ccccc32)c1C#N	i	i	-6*	i	i	78%*	i	i	i
COc1ccc2[nH]c3c(c2c1)CCN1C(=O)N([C@@H](C)C(=O)NCc2ccccc2)C(=O)[C@]31C	i	i	-8.6*	i	i	i	i	i	i
Cc1ccc(S(=O)(=O)N2CCCC2C(=O)NC2CCCCC2)cc1 (stereo not given)	i	i	-14*	i	i	i	i	i	i
O=C(NNc1ccccc1)Nc1ccccc1F	i	i	i	i	i	nt	nt	nt	nt
SMILES	RGS4 pot	MrgX1 allo act	MrgX1 antagonist	MrgX1 agonist	RGS4 block	MrgX1 antag conf	HEK293 Ca flux	HEK293 Ca counter	HEK293 Ca cntr2
O=P1(c2ccccc2)C=Cn2c1cc1c2CCCC1 (stereo not given)	i	i	i	i	i	nt	nt	nt	nt
COc1ccc(NC(=O)CCOc2ccccc2C)cc1S(=O)(=O)N1CCCCC1	i	i	-5.4*	i	i	i	i	i	i
CC(C)(C)C(=O)Nc1sc2c(c1C#N)CCN(Cc1ccccc1)C2	i	i	-5.1*	i	i	i	i	i	i
CN(CC(=O)Nc1ccccc1Cl)C(=O)CSc1nnc(N)s1	i	i	i	i	i	nt	nt	nt	nt
Brc1ccc2c(c1)CN1CCCC1=N2	i	i	i	i	i	nt	nt	nt	nt
CCc1cc2c(=O)[nH]c(-c3ccncc3)nc2s1	i	i	-6.6*	i	i	i	i	i	i
O=c1[nH]c(CO)nc2c1oc1ccccc12	i	i	-6.7*	i	i	i	i	i	i
O=C(/C=C/c1ccccc1Cl)NCc1cccs1	i	i	i	i	i	nt	nt	nt	nt
CCCn1c(N2CCN(C(=O)N3CCCCC3)CC2)nc2ccccc21	i	i	-6.2*	i	i	i	i	i	i
COc1ccccc1NC(=O)CCNC(=O)c1ccc(C)cc1	i	i	i	i	i	nt	nt	nt	nt
COc1cccc(C(=O)COc2ccc3c(C)cc(=O)oc3c2)c1	i	i	-5.1*	i	i	83%*	i	i	i
O=C(CN1CCc2ccccc2C1)Nc1ccc(OC(F)(F)F)cc1	i	i	i	i	i	nt	nt	nt	nt
COc1ccc(NC(=O)CSc2nc(=O)n(CCN(C)C)c3c2CCCC3)cc1OC	i	i	-5.6*	i	i	i	i	i	i
Cc1ccc(NC(=O)C2CCN(S(=O)(=O)c3ccc4c(c3)NC(=O)C(C)S4)CC2)cc1Cl (stereo not given)	i	i	-4.6*	i	i	86%*	i	i	i
COc1cccc(C(=O)Nc2cccnc2)c1	i	i	-5*	i	i	i	i	i	i
